Experimental data published in PMC12900291 (European journal of medicinal chemistry, 2025).
≈ marks a conversion by molar mass, not a printed value. Where “and” joins values, the source holds several entries; their conditions need not be identical. Identical values can stand only once. Entries after “also recorded” stand apart in the source; their conditions may differ.

Tests used:
[1] = molecular target: T1, SERCA2a (Sus scrofa, UniProt P11607); test: oxalate-based Ca2+-uptake; type: biochemical, porcine; details: cardiac SR
Procedure, shortened: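 Porcine left-ventricular SR vesicles (30 μg/mL) were prepared by differential centrifugation. Buffer: 50 mM MOPS, 100 mM KCl, 30 mg/mL sucrose, 10 mM potassium oxalate, 2 μM Fluo-4, free Ca2+ at pCa 8.0, 6.2 or 5.4, test compound 0.048–50 μM (two-fold series). Incubation 20 min at 22 °C, dark; 5 mM MgATP start; Fluo-4 decrease (ex 485/em 520 nm) tracked 15 min. Basal pCa 8.0 rate subtracted; Hill fit gives EC50 and % effect.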

[2] = Solubility assay in phosphate buffer, LC-MS/MS; type: physicochemical; details: 50 mM phosphate buffer pH 7.4, 37 °C, 12 h
[3] = molecular target: T1, SERCA2a; test: NADH-coupled enzyme-linked Ca2+-ATPase activity assay in cardiac SR vesicles; type: biochemical, porcine; details: for EC50: cardiac SR; for Max increase (%): Ca2+-ATPase activity, vs no compound, mean±SD, n=4-6
[4] = Intrinsic clearance; type: in vitro ADME, human; details: for Thalf: human liver S9 0.5 mg/mL, 1 μM compound, NADPH, 37 °C; for microsomal CLint at 1 μM: human, liver S9 fraction, pH 7.4
[5] = tested on: cardiomyocytes; details: cited from earlier work
[6] = molecular target: T1, SERCA2a; details: earlier HTS study; cited from earlier work
[7] = molecular target: T1, SERCA2a; details: earlier HTS study; cited from earlier work; remark: listed apart in the source
[8] = Ca2+-Uptake [Ca2+]MAX EC50 (μM), [Ca2+]MAX (pCa 5.4)
[9] = Ca2+-Uptake [Ca2+]MID EC50 (μM), [Ca2+]MID (pCa 6.2)
[10] = Ca2+-ATPase [Ca2+]MAX EC50 (μM), [Ca2+]MAX (pCa 5.4)
[11] = Ca2+-ATPase [Ca2+]MID EC50 (μM), [Ca2+]MID (pCa 6.2)

T1 sequence (P11607 1-997 isoform P11607-2): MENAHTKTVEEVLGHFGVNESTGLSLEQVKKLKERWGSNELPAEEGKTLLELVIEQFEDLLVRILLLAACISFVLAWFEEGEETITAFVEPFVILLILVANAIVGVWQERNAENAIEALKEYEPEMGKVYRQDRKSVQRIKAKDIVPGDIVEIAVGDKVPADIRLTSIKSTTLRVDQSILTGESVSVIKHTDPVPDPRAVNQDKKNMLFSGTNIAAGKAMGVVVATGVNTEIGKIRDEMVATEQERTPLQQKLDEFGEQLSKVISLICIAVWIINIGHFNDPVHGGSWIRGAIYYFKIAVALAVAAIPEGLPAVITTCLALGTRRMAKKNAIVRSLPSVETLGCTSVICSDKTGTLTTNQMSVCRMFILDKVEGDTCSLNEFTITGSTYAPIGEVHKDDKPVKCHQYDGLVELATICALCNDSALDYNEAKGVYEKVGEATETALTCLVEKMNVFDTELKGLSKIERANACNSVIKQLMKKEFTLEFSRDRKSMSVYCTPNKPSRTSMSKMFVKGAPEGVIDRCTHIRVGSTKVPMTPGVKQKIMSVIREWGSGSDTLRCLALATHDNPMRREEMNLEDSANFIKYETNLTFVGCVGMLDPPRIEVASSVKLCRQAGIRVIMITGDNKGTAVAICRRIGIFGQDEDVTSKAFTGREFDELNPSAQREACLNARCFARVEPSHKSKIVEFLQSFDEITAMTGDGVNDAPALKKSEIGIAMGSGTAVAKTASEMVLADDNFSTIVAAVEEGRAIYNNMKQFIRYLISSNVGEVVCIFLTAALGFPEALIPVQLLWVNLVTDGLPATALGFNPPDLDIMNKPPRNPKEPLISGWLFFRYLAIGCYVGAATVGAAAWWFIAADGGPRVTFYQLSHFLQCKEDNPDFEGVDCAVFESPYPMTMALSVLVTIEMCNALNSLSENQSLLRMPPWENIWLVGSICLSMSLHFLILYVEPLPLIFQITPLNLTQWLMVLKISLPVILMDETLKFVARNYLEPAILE

CCCN(Cc1ccccc1OC)C(=O)c1ccc(F)c(Br)c1 [Compound 25, 3-Bromo-4-fluoro-N-(2-methoxybenzyl)-N-propylbenzamide]
EC50 [1, 8]: 0.8 ± 0.57 µM
EC50 [1, 9]: 0.89 ± 0.4 µM
Ca2+-Uptake [Ca2+]MAX EC50 (μM) ([1]; [Ca2+]MAX (pCa 5.4)): decreased
Solubility [2]: 507 ± 7 µg/mL (≈ 1330 µM)
EC50 [3, 10]: 4 ± 2.1 µM
EC50 [3, 11]: 3.7 ± 0.73 µM
Max increase (%) ([3]; [Ca2+]MAX (pCa 5.4)): 53% and 53±7.7%
Thalf [4]: 74.5 min
microsomal CLint at 1 μM [4]: 15 ± 7.2 µL/min/mg

CCCN(Cc1ccccc1OC)C(=O)c1cc(C)c(C)s1 [Compound 1, N-(2-Methoxybenzyl)-4,5-dimethyl-N-propylthiophene-2-carboxamide]
EC50 [1, 8]: 1.1 ± 0.73 µM
EC50 [1, 9]: 0.46 ± 0.35 µM
EC50 [3, 10]: 5.3 ± 1.8 µM
EC50 [3, 11]: 6 ± 1.2 µM
Max increase (%) ([3]; [Ca2+]MAX (pCa 5.4)): 57% and 57±13%
SR Ca2+ load / Ca2+ dynamics [5]: increase SR Ca^2+ load; also recorded: increased Ca^2+ dynamics and Ca^2+ load
Thalf [4]: 97.6 min
microsomal CLint at 1 μM [4]: 14 ± 1.1 µL/min/mg
activation of SERCA2a Ca2+-uptake [6]: 24%
activation of SERCA2a ATPase activity [7]: 58%
